Laboratory results reported in ChEMBL document CHEMBL5303300, “EUbOPEN Chemogenomics Library - Multiplex” (2023).
“And” between values parts separate entries of the source, which are not always exact repeats. Equal entries are not always repeated.

System: HEK-293T
Experiment: Multiplex assay against HEK293T
Type: toxicity, cell-based
Conditions: human, number of replicates 2
Outline: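 With compound added, live cells were imaged on a CQ1 microscope at 37°C and 5% CO2; staining with Hoechst33342, BioTracker Green Microtubule Cytoskeleton Dye, MitoTracker Red and Annexin V Alexa Fluor 680 had been done at seeding. The CellPathfinder machine-learning gating scheme split cells into Hoechst high-intensity objects or normal cells, normal cells into healthy, pyknosed or fragmented nuclei, and pyknosed cells into mitotic or apoptotic. The tubulin, mitochondrial-mass and membrane-permeability phenotypes are per cents of healthy-nucleus cells.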

[1] = 12 h, 1 µM, compound concentration 1 uM
[2] = 12 h, 10 µM, compound concentration 10 uM
[3] = 24 h, 1 µM, compound concentration 1 uM
[4] = 24 h, 10 µM, compound concentration 10 uM
[5] = 48 h, 1 µM, compound concentration 1 uM
[6] = 48 h, 10 µM, compound concentration 10 uM

## CCn1ccc(Nc2ncc3c(n2)-c2c(nn(C)c2-c2ccc(-c4cnn(C)c4)cc2Cl)CC3)n1
[1]
  Population Apoptotic (%): 31% and 47%
  Population Fragmented Nuclei (%): 3%
  Population Healthy Nuclei (%): 87% and 84%
  Population Hoechst High Intensity Objects (%): 14% and 10%
  Population Membrane Permeable-Phenotype (%): 1% and 0%
  Population Mitochondria Different-Phenotype (%): 44% and 42%
  Population Mitotic Cells (%): 68% and 52%
  Population Normal (%): 85% and 89%
  Population Pyknosed Nuclei (%): 8% and 12%
  Population Tubulin-Different-Phenotype (%): 84% and 81%
  Total Cell Count: 429 and 424
[2]
  Population Apoptotic (%): 76% and 63%
  Population Fragmented Nuclei (%): 4% and 9%
  Population Healthy Nuclei (%): 86% and 80%
  Population Hoechst High Intensity Objects (%): 11%
  Population Membrane Permeable-Phenotype (%): 3% and 0%
  Population Mitochondria Different-Phenotype (%): 58% and 68%
  Population Mitotic Cells (%): 24% and 36%
  Population Normal (%): 88%
  Population Pyknosed Nuclei (%): 8% and 10%
  Population Tubulin-Different-Phenotype (%): 92% and 94%
  Total Cell Count: 332 and 321
[3]
  Population Apoptotic (%): 26% and 62%
  Population Fragmented Nuclei (%): 5%
  Population Healthy Nuclei (%): 87% and 85%
  Population Hoechst High Intensity Objects (%): 13% and 15%
  Population Membrane Permeable-Phenotype (%): 1%
  Population Mitochondria Different-Phenotype (%): 40% and 28%
  Population Mitotic Cells (%): 73% and 37%
  Population Normal (%): 86% and 84%
  Population Pyknosed Nuclei (%): 7% and 9%
  Population Tubulin-Different-Phenotype (%): 80% and 69%
  Total Cell Count: 473 and 512
[4]
  Population Apoptotic (%): 72% and 81%
  Population Fragmented Nuclei (%): 4% and 11%
  Population Healthy Nuclei (%): 89% and 80%
  Population Hoechst High Intensity Objects (%): 15% and 18%
  Population Membrane Permeable-Phenotype (%): 0% and 1%
  Population Mitochondria Different-Phenotype (%): 34% and 45%
  Population Mitotic Cells (%): 27% and 18%
  Population Normal (%): 84% and 81%
  Population Pyknosed Nuclei (%): 5% and 8%
  Population Tubulin-Different-Phenotype (%): 80%
  Total Cell Count: 438 and 393
[5]
  Population Apoptotic (%): 52% and 61%
  Population Fragmented Nuclei (%): 13% and 10%
  Population Healthy Nuclei (%): 83% and 85%
  Population Hoechst High Intensity Objects (%): 20%
  Population Membrane Permeable-Phenotype (%): 4% and 2%
  Population Mitochondria Different-Phenotype (%): 7% and 12%
  Population Mitotic Cells (%): 47% and 38%
  Population Normal (%): 79%
  Population Pyknosed Nuclei (%): 2% and 3%
  Population Tubulin-Different-Phenotype (%): 60% and 59%
  Total Cell Count: 930 and 827
[6]
  Population Apoptotic (%): 41% and 52%
  Population Fragmented Nuclei (%): 11% and 14%
  Population Healthy Nuclei (%): 85% and 82%
  Population Hoechst High Intensity Objects (%): 14% and 18%
  Population Membrane Permeable-Phenotype (%): 2% and 0%
  Population Mitochondria Different-Phenotype (%): 11% and 15%
  Population Mitotic Cells (%): 58% and 47%
  Population Normal (%): 85% and 81%
  Population Pyknosed Nuclei (%): 2% and 3%
  Population Tubulin-Different-Phenotype (%): 65% and 63%
  Total Cell Count: 674 and 549

## Cc1cc(C2CCCNC2)ccc1Nc1ncc(Br)c(NCc2cccc3c2C(C)(C)C(=O)N3)n1 (stereo not drawn)
[1]
  Population Apoptotic (%): 54%
  Population Fragmented Nuclei (%): 4% and 2%
  Population Healthy Nuclei (%): 88% and 83%
  Population Hoechst High Intensity Objects (%): 12% and 15%
  Population Membrane Permeable-Phenotype (%): 2% and 1%
  Population Mitochondria Different-Phenotype (%): 46% and 53%
  Population Mitotic Cells (%): 45%
  Population Normal (%): 87% and 84%
  Population Pyknosed Nuclei (%): 7% and 13%
  Population Tubulin-Different-Phenotype (%): 94% and 92%
  Total Cell Count: 482 and 397
[2]
  Population Apoptotic (%): 79% and 80%
  Population Fragmented Nuclei (%): 5% and 6%
  Population Healthy Nuclei (%): 89%
  Population Hoechst High Intensity Objects (%): 13% and 15%
  Population Membrane Permeable-Phenotype (%): 6% and 2%
  Population Mitochondria Different-Phenotype (%): 44% and 59%
  Population Mitotic Cells (%): 20%
  Population Normal (%): 86% and 84%
  Population Pyknosed Nuclei (%): 5% and 4%
  Population Tubulin-Different-Phenotype (%): 95%
  Total Cell Count: 520 and 580
[3]
  Population Apoptotic (%): 67% and 55%
  Population Fragmented Nuclei (%): 8% and 5%
  Population Healthy Nuclei (%): 84% and 87%
  Population Hoechst High Intensity Objects (%): 14% and 13%
  Population Membrane Permeable-Phenotype (%): 1%
  Population Mitochondria Different-Phenotype (%): 39% and 34%
  Population Mitotic Cells (%): 32% and 44%
  Population Normal (%): 85% and 86%
  Population Pyknosed Nuclei (%): 7% and 6%
  Population Tubulin-Different-Phenotype (%): 89% and 88%
  Total Cell Count: 567 and 602
[4]
  Population Apoptotic (%): 75% and 80%
  Population Fragmented Nuclei (%): 4% and 8%
  Population Healthy Nuclei (%): 89% and 85%
  Population Hoechst High Intensity Objects (%): 17% and 18%
  Population Membrane Permeable-Phenotype (%): 8% and 0%
  Population Mitochondria Different-Phenotype (%): 53% and 64%
  Population Mitotic Cells (%): 25% and 20%
  Population Normal (%): 82% and 81%
  Population Pyknosed Nuclei (%): 5%
  Population Tubulin-Different-Phenotype (%): 97% and 95%
  Total Cell Count: 550 and 640
[5]
  Population Apoptotic (%): 26% and 35%
  Population Fragmented Nuclei (%): 12% and 9%
  Population Healthy Nuclei (%): 84% and 87%
  Population Hoechst High Intensity Objects (%): 18% and 20%
  Population Membrane Permeable-Phenotype (%): 2%
  Population Mitochondria Different-Phenotype (%): 13% and 17%
  Population Mitotic Cells (%): 73% and 65%
  Population Normal (%): 81% and 79%
  Population Pyknosed Nuclei (%): 3% and 2%
  Population Tubulin-Different-Phenotype (%): 73% and 85%
  Total Cell Count: 832 and 880
[6]
  Population Apoptotic (%): 74% and 87%
  Population Fragmented Nuclei (%): 10% and 12%
  Population Healthy Nuclei (%): 77% and 70%
  Population Hoechst High Intensity Objects (%): 16% and 24%
  Population Membrane Permeable-Phenotype (%): 2% and 3%
  Population Mitochondria Different-Phenotype (%): 65% and 68%
  Population Mitotic Cells (%): 25% and 12%
  Population Normal (%): 83% and 75%
  Population Pyknosed Nuclei (%): 12% and 16%
  Population Tubulin-Different-Phenotype (%): 91%
  Total Cell Count: 517 and 572

## COCCN1CCN(CCn2ccc(Nc3ncc4c(n3)-c3c(nn(C)c3-c3ccccc3)C[C@H]4C)n2)CC1
[1]
  Population Apoptotic (%): 55% and 57%
  Population Fragmented Nuclei (%): 2% and 5%
  Population Healthy Nuclei (%): 86% and 79%
  Population Hoechst High Intensity Objects (%): 14% and 13%
  Population Membrane Permeable-Phenotype (%): 3%
  Population Mitochondria Different-Phenotype (%): 44% and 55%
  Population Mitotic Cells (%): 44% and 42%
  Population Normal (%): 85% and 86%
  Population Pyknosed Nuclei (%): 11% and 15%
  Population Tubulin-Different-Phenotype (%): 73% and 85%
  Total Cell Count: 402 and 361
[2]
  Population Apoptotic (%): 66% and 76%
  Population Fragmented Nuclei (%): 5%
  Population Healthy Nuclei (%): 76% and 78%
  Population Hoechst High Intensity Objects (%): 21% and 20%
  Population Membrane Permeable-Phenotype (%): 2%
  Population Mitochondria Different-Phenotype (%): 65% and 76%
  Population Mitotic Cells (%): 33% and 23%
  Population Normal (%): 78% and 79%
  Population Pyknosed Nuclei (%): 18% and 16%
  Population Tubulin-Different-Phenotype (%): 94% and 95%
  Total Cell Count: 332 and 297
[3]
  Population Apoptotic (%): 48% and 64%
  Population Fragmented Nuclei (%): 7% and 3%
  Population Healthy Nuclei (%): 86% and 90%
  Population Hoechst High Intensity Objects (%): 15% and 17%
  Population Membrane Permeable-Phenotype (%): 1% and 2%
  Population Mitochondria Different-Phenotype (%): 30% and 33%
  Population Mitotic Cells (%): 52% and 35%
  Population Normal (%): 84% and 82%
  Population Pyknosed Nuclei (%): 6%
  Population Tubulin-Different-Phenotype (%): 74% and 75%
  Total Cell Count: 473 and 331
[4]
  Population Apoptotic (%): 71% and 78%
  Population Fragmented Nuclei (%): 5% and 2%
  Population Healthy Nuclei (%): 72% and 83%
  Population Hoechst High Intensity Objects (%): 25% and 24%
  Population Membrane Permeable-Phenotype (%): 1% and 2%
  Population Mitochondria Different-Phenotype (%): 71% and 75%
  Population Mitotic Cells (%): 28% and 21%
  Population Normal (%): 74% and 75%
  Population Pyknosed Nuclei (%): 22% and 14%
  Population Tubulin-Different-Phenotype (%): 90% and 92%
  Total Cell Count: 250 and 217
[5]
  Population Apoptotic (%): 73% and 30%
  Population Fragmented Nuclei (%): 12% and 8%
  Population Healthy Nuclei (%): 84% and 87%
  Population Hoechst High Intensity Objects (%): 27% and 18%
  Population Membrane Permeable-Phenotype (%): 4% and 2%
  Population Mitochondria Different-Phenotype (%): 5% and 10%
  Population Mitotic Cells (%): 26% and 70%
  Population Normal (%): 72% and 81%
  Population Pyknosed Nuclei (%): 3% and 4%
  Population Tubulin-Different-Phenotype (%): 63% and 68%
  Total Cell Count: 864 and 570
[6]
  Population Apoptotic (%): 66%
  Population Fragmented Nuclei (%): 7% and 6%
  Population Healthy Nuclei (%): 89% and 82%
  Population Hoechst High Intensity Objects (%): 24% and 20%
  Population Membrane Permeable-Phenotype (%): 0% and 4%
  Population Mitochondria Different-Phenotype (%): 49% and 51%
  Population Mitotic Cells (%): 33%
  Population Normal (%): 75% and 79%
  Population Pyknosed Nuclei (%): 3% and 10%
  Population Tubulin-Different-Phenotype (%): 86% and 82%
  Total Cell Count: 245 and 220
